High-throughput results (PubChem)
T cruzi growth-1 – T. cruzi proliferation inhibition | T. cruzi beta-gal in NIH3T3, GalScreen luminescence, 90 h | AID 624255 | 77,000 compounds, 5.9% hits | inhibition, % at 8.34 µM;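 active = mean inhibition above about 93%, with at least 55% of replicates each passing it, limit read from the data, passing the limit was not always enough; inconclusive = only one of those two conditions holds; inactive = neither condition holds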
GASC1 inh – blocks human GASC-1 (KDM4C) demethylase activity. Q9H3R0. GST-KDM4C 2-372, H3K9me3 peptide, LANCE TR-FRET. inhibition, % at 12.5 µM. 96,000 compounds, 0.15% hits. AID 720574;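 active = mean replicate inhibition above about 25%, with at least 55% of replicates also reaching it, limit read from the data, passing the limit was not always enough; inconclusive = only one of those two conditions met; inactive = neither condition met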
Target sequence (Q9H3R0 2-372 limits assumed): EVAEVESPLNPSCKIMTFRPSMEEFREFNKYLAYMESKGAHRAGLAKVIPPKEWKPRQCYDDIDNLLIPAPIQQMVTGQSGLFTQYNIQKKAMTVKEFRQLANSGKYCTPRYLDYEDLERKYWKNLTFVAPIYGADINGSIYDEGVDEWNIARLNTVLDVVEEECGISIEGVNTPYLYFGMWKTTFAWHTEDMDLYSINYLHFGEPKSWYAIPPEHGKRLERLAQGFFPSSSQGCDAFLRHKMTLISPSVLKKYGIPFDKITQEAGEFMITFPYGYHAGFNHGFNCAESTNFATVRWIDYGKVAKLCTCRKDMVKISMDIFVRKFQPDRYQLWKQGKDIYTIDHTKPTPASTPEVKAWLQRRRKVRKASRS
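System: N-terminal GST-fused human GASC-1 (KDM4C) fragment, residues 2-372 / Amount: 10 nM GST-KDM4C in enzyme reaction / Also added: H3K9me3 peptide with Fe(II)/2OG / Times: 30 min demethylation and 1 h detection at room temperature / Signal: LANCE TR-FRET / Read-out basis: Fall in 671/618 emission ratio as inhibition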
IDH1 mut inh – blocks human IDH1 R132H reductase activity | O75874 | diaphorase/resazurin fluorescence, 60 min | inhibition, % at 10 µM | 70,000 compounds, 0.18% hits; in the data active = inhibition above about 34%; inconclusive = no clear call, values can overlap the other calls; inactive = below about 11%;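 note: 0% = DMSO and 100% = no enzyme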
T cruzi growth-2 – blocks T. cruzi growth in NIH3T3 host cells; shares compounds with T cruzi growth-1; T. cruzi beta-gal in NIH3T3, GalScreen luminescence, 90 h; inhibition, % at 8.35 µM; 5,600 compounds, 72% hits; AID 651739;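 active = mean replicate inhibition above about 95% and at least 55% of replicates individually reaching it, limit read from the data; inconclusive = only one of the two criteria is met; inactive = neither criterion is met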
T cruzi growth-3 – Trypanosoma cruzi proliferation inhibition; 5,600 compounds, 21% hits; inhibition, % at 2.09 µM; shares compounds with T cruzi growth-1; T. cruzi beta-gal in NIH3T3, GalScreen luminescence, 90 h; AID 651740;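 active = mean inhibition above about 95%, with at least 55% of replicates also reaching it, limit read from the data; inconclusive = meets just one of the two conditions; inactive = meets neither condition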;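 note: plate controls were neutral control median for no effect and positive control median for full effect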
NIH3T3 tox – NIH/3T3 (mouse) viability loss; shares compounds with T cruzi growth-1; NIH/3T3 viability, CellTiter-Glo ATP luminescence, 90 h; cytotoxicity (signal decrease), % at 8.35 µM; 5,600 compounds, 14% hits;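 active = mean signal decrease across replicates above about 35% based on untreated-well scatter, with enough replicates individually passing, limit read from the data; inconclusive = no rule stated though some were filed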;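 note: 0% = median of neutral control wells and 100% = median of positive control wells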
NIH3T3 tox 2 – kills mouse NIH/3T3 fibroblasts; shares compounds with T cruzi growth-1; NIH/3T3 viability, CellTiter-Glo ATP luminescence, 90 h; inhibition, % at 24.9 µM; 5,600 compounds, 56% hits; AID 651744;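 active = mean loss of cell viability signal at or above a set limit, and enough replicates individually reaching it; inconclusive = meets only the mean limit or only the replicate share; inactive = meets neither condition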;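 note: 0% = median of neutral control wells and 100% = median of positive control wells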
* = called active by the depositor; ? = inconclusive; / = no result shown. Many of the other results were omitted from the sample, so hits are more common in it than they were.

SMILES | T cruzi growth-1 | GASC1 inh | IDH1 mut inh | T cruzi growth-2 | T cruzi growth-3 | NIH3T3 tox | NIH3T3 tox 2
COc1ccccc1NC(=O)N[C@H]1CC[C@@H](CCn2cc(-c3ccccc3OC)nn2)O[C@@H]1CO | 137* | 1 | -1 | 47 | 40 | -2 | 23
Cc1nn(Cc2ccc(Br)cc2)c(C)c1NC(=O)Cn1nc(C(F)(F)F)c2c1CCCCC2 | / | / | 0 | / | / | / | /
C/C=C/c1ccc2c(c1)O[C@H](CN(C)C(=O)c1ccc3c(c1)OCO3)[C@H](C)CN([C@@H](C)CO)S2(=O)=O | 77 | -1 | 0 | / | / | / | /
O=C(Nc1ccccc1[N+](=O)[O-])c1cccc(S(=O)(=O)Nc2ccc(F)cc2)c1 | / | / | 0 | / | / | / | /
C[C@H](CO)N1C[C@H](C)[C@@H](CN(C)CC2CC2)OCCCC[C@H](C)Oc2ccc(NC(=O)Nc3ccc(C(F)(F)F)cc3)cc2C1=O | 57 | 0 | / | / | / | / | /
O=C(O)c1cccc(CSc2nnc(-c3ccncc3)o2)c1 | / | / | 0 | / | / | / | /
C[C@H]1CCCCO[C@H](CN(C)S(=O)(=O)c2ccc(Cl)cc2)[C@@H](C)CN([C@@H](C)CO)C(=O)c2cc(NS(=O)(=O)c3ccc(Cl)cc3)ccc2O1 | 78 | 0 | 2 | / | / | / | /
COc1cc(Cc2nccc3cc(OC)c(OC)cc23)c(NC(=O)c2cccs2)cc1OC | / | / | 1 | / | / | / | /
COc1ccc(C#Cc2ccc([C@H]3[C@H](CO)N4CCCCN(C(=O)Nc5cccc(F)c5)C[C@@H]34)cc2)cc1 | 72 | / | / | / | / | / | /
C[C@@H](O)C#Cc1ccc2c(c1)O[C@H](CN(C)Cc1ccccc1)[C@@H](C)CN([C@@H](C)CO)S2(=O)=O | 40 | / | -1 | / | / | / | /
COc1nc(Nc2ccccc2)nc(OCC(F)(F)F)n1 | / | / | 1 | / | / | / | /
Cc1ccc(S(=O)(=O)Nc2ccc3c(c2)C(=O)N([C@H](C)CO)C[C@H](C)[C@@H](CN(C)S(=O)(=O)c2ccccc2)OCCCC[C@H](C)O3)cc1 | 59 | 0 | -3 | / | / | / | /
CC(C)CC#Cc1ccc2c(c1)O[C@@H](CN(C)C(=O)c1cccc(F)c1)[C@@H](C)CN([C@@H](C)CO)S2(=O)=O | 102* | -1 | 0 | 105* | 105* | 14 | 104*
Cc1cc(C(F)(F)F)nc(SCC(=O)Nc2sc3c(c2C#N)CCCC3)n1 | / | / | 0 | / | / | / | /
Cc1c(Cl)cccc1NC(=O)CCN1C(=O)c2ccccc2S1(=O)=O | / | / | 0 | / | / | / | /
O=C(C1CCOCC1)N1CC[C@@H]2[C@@H](CO)Nc3ccc(-c4cccc(F)c4)cc3[C@@H]21 | 58 | 1 | / | / | / | / | /
C[C@@H]1CN([C@H](C)CO)S(=O)(=O)c2ccc(C3=CCCCC3)cc2O[C@@H]1CN(C)C(=O)Cc1ccccc1 | 103 | -1 | 0 | / | / | / | /
C[C@H]1CN([C@@H](C)CO)S(=O)(=O)c2ccc(C#Cc3cccc(F)c3)cc2O[C@H]1CN(C)S(=O)(=O)c1cn(C)cn1 | 96* | -2 | 0 | 97* | 47 | 25 | 29*
CS(=O)(=O)N1CCCCN2[C@@H](CO)[C@H](c3ccc(C#Cc4ccccn4)cc3)[C@@H]2C1 | ? | -1 | / | 108* | 47 | -7 | 13
N#CCCN(Cc1ccco1)C(=S)Nc1ccccc1 | / | / | 0 | / | / | / | /
C[C@@H]1CN([C@H](C)CO)C(=O)c2cc(NC(=O)Nc3cccc4ccccc34)ccc2O[C@H]1CN(C)Cc1ccccc1 | 54 | -2 | 0 | / | / | / | /
Cc1ccc(S(=O)(=O)N(C)C[C@H]2OCCCC[C@@H](C)Oc3ccc(NS(=O)(=O)c4cccs4)cc3C(=O)N([C@@H](C)CO)C[C@H]2C)cc1 | 103* | -1 | 2 | 112* | 63 | -10 | -18
Cc1c(NC(=O)COc2ccc(C(C)C)cc2)cccc1C(=O)O | / | / | 0 | / | / | / | /
C[C@@H]1CN([C@H](C)CO)S(=O)(=O)c2ccc(C3=CCCCC3)cc2O[C@@H]1CN(C)Cc1cccnc1 | / | -2 | / | / | / | / | /
COCCOC(=O)N1C(=O)[C@@]2(c3ccccc31)[C@H](C(=O)NC[C@H](O)c1ccccc1)[C@H]1C(=O)O[C@H](c3ccccc3)[C@H](c3ccccc3)N1[C@@H]2c1ccc(OCCO)cc1 | / | / | 0 | / | / | / | /
O=C(C[C@@H]1C[C@@H]2c3cc(NS(=O)(=O)c4ccc(F)cc4)ccc3O[C@@H]2[C@H](CO)O1)NCc1ccc(Oc2ccccc2)cc1 | 105* | 1 | 0 | 100* | -20 | 4 | 11
Cc1noc(C)c1S(=O)(=O)Nc1ccc2c(c1)CC(=O)N([C@@H](C)CO)C[C@@H](C)[C@@H](CN(C)S(=O)(=O)c1ccc(Cl)cc1)O2 | ? | 0 | / | 71 | 33 | 3 | 39*
